# Assay results: ChEMBL document CHEMBL1914335, “Identification of a potent and selective σ₁ receptor agonist potentiating NGF-induced neurite outgrowth in PC12 cells” (Bioorg Med Chem, 2011)
# The source made the active and inactive calls. The calls are words filed in the database; no cut-off is given here.
# How the values were obtained:
# [1] = target: Sigma non-opioid intracellular receptor 1 (Cavia porcellus, UniProt Q60492); assay: Displacement of [3H]-(+)-pentazocine from sigma1 receptor in guinea pig brain membrane after 150 mins by liquid scintillation counting; assay type: cell membranes
# Procedure, shortened: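 Membranes (500 µg protein) incubated with 3 nM [3H]-(+)-pentazocine and nine test concentrations in 50 mM Tris-HCl pH 7.4, 150 min at 37 °C. Nonspecific binding defined by 10 µM haloperidol. Samples filtered on PEI-presoaked GF/B filters and counted by liquid scintillation; Ki calculated from these curves.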
# [2] = Displacement of [3H]-DTG from sigma2 receptor in guinea pig brain membrane after 120 mins by liquid scintillation counting; assay type: cell membranes, Cavia porcellus
# Procedure, shortened: (§1)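 For σ2, membranes (360 µg protein) incubated at rt for 120 min with 3 nM [3H]DTG plus 0.4 µM (+)-SKF10,047, with nine test concentrations in 50 mM Tris-HCl pH 8.0; nonspecific binding with 5 µM DTG. For σ1, 3 nM [3H]-(+)-pentazocine, 150 min at 37 °C, pH 7.4, haloperidol 10 µM. Both read by filtration and scintillation counting; Ki values derived.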
# [3] = target: Mu-type opioid receptor (Cavia porcellus) (UniProt P97266); assay: Displacement of [3H]-DAMGO from mu opioid receptor in guinea pig brain membrane assessed as residual binding at 1 uM after 150 mins by liquid scintillation counting; assay type: cell membranes
# Procedure, shortened: (§2)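 Guinea pig brain membranes (about 75 µg protein) incubated with 1 nM [3H]-DAMGO in 50 mM Tris, 8 mM MgCl2, 400 µM PMSF, pH 7.4, 150 min at 37 °C. Nonspecific binding with 10 µM naloxone. Filtration, then solid scintillator counting in triplicate. Residual binding taken at 1 µM test compound; otherwise IC50 from ≥6 concentrations, Ki by Cheng-Prusoff (Kd 0.57 nM).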
# [4] = target: Kappa-type opioid receptor (Cavia porcellus) (UniProt P41144); assay: Displacement of [3H]-U69593 from kappa opioid receptor in guinea pig brain membrane assessed as residual binding at 1 uM after 150 mins by liquid scintillation counting; assay type: cell membranes
# Procedure, shortened: as §2, with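 “[3H]-U69,593” for “[3H]-DAMGO”, “MgCl2,” for “MgCl2, 400 µM PMSF,”, “unlabeled U69,593.” for “naloxone.”, “µM;” for “µM test compound;”, “0.69” for “0.57”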
# Sus scrofa = species: Sus scrofa; assay: Displacement of [3H]-(+)-MK-801 from NMDA receptor PCP binding site in pig brain cortex assessed as residual binding at 10 uM after 150 mins by scintillation counting
# Procedure, shortened: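 Pig brain cortex membranes (about 100 µg protein) incubated with 2 nM [3H]-(+)-MK-801 in 5 mM Tris-acetate/1 mM EDTA pH 7.5, 150 min at rt. Nonspecific binding with 10 µM (+)-MK-801. Filtration, then solid scintillator counting. Residual binding measured at 10 µM test compound.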
# Mu-type opioid receptor = Mu-type opioid receptor (Cavia porcellus, UniProt P97266); assay: Displacement of [3H]-DAMGO from mu opioid receptor in guinea pig brain membrane after 150 mins by liquid scintillation counting; assay type: cell membranes; procedure, shortened: as §2
# [5] = target: Kappa-type opioid receptor (Cavia porcellus, UniProt P41144); assay: Displacement of [3H]-U69593 from kappa opioid receptor in guinea pig brain membrane after 150 mins by liquid scintillation counting; assay type: cell membranes
# Procedure, shortened: as §2, with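 “[3H]-U69,593” for “[3H]-DAMGO”, “MgCl2,” for “MgCl2, 400 µM PMSF,”, “unlabeled U69,593.” for “naloxone.”, “µM;” for “µM test compound;”, “0.69” for “0.57”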
# Cavia porcellus = species: Cavia porcellus; assay: Selectivity ratio of Ki for sigma2 receptor in guinea pig brain membrane to Ki for sigma1 receptor in guinea pig brain membrane; assay type: cell membranes; procedure, shortened: as §1
# [6] = target: Sigma non-opioid intracellular receptor 1 (Rattus norvegicus) (UniProt Q9R0C9); assay: Agonist activity at sigma1 receptor in rat PC12 cells assessed as cells with increase in NGF-induced neurite outgrowth at 2.5 uM after 5 days by phase contrast microscopy; assay type: functional, cell-based; conditions: PC-12
# Procedure, shortened: (§3)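 PC12 cells grown at 37 °C, 5% CO2 in RPMI with 5% FBS and 10% horse serum. Replated at 0.25 × 10^4 cells/cm2 on poly-D-lysine glass coverslips. After 24 h, switched to 0.5% HS medium with NGF 2.5 ng/mL ± drug, BD-1063 at 5 µM final where used. After 5 days, fixed in 4% PFA. Cells with ≥1 neurite at least one cell-body diameter long were scored blind by two examiners; ≥3 independent experiments.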
# [7] = target: Sigma non-opioid intracellular receptor 1 (Rattus norvegicus) (UniProt Q9R0C9); assay: Agonist activity at sigma1 receptor in rat PC12 cells assessed as increase of NGF-induced neurite length at 2.5 uM after 5 days by phase contrast microscopy; assay type: functional, cell-based; conditions: PC-12
# Procedure, shortened: (§4)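 Culture conditions match the neurite-outgrowth note: PC12 cells on poly-D-lysine coverslips with NGF 2.5 ng/mL ± drug for 5 days, BD-1063 at 5 µM final where used. Cells were then fixed in 4% PFA and imaged by phase contrast, six fields per coverslip. Neurite length was traced from cell body to tip, measured blind by two examiners; ≥3 independent experiments; mean ± SEM.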
# [8] = target: Sigma non-opioid intracellular receptor 1 (Rattus norvegicus) (UniProt Q9R0C9); assay: Agonist activity at sigma1 receptor in rat PC12 cells assessed as cells with increase in NGF-induced neurite outgrowth at 0.01 uM after 5 days by phase contrast microscopy; assay type: functional, cell-based; conditions: PC-12; procedure, shortened: as §3
# [9] = target: Sigma non-opioid intracellular receptor 1 (Rattus norvegicus) (UniProt Q9R0C9); assay: Agonist activity at sigma1 receptor in rat PC12 cells assessed as increase of NGF-induced neurite elongation at 0.25 uM after 5 days by phase contrast microscopy; assay type: functional, cell-based; conditions: PC-12; procedure, shortened: as §4
# [10] = target: Sigma non-opioid intracellular receptor 1 (Rattus norvegicus) (UniProt Q9R0C9); assay: Agonist activity at sigma1 receptor in rat PC12 cells assessed as cells with increase in NGF-induced neurite outgrowth at 0.05 uM after 5 days by phase contrast microscopy; assay type: functional, cell-based; conditions: PC-12; procedure, shortened: as §3
# [11] = target: Sigma non-opioid intracellular receptor 1 (Rattus norvegicus) (UniProt Q9R0C9); assay: Agonist activity at sigma1 receptor in rat PC12 cells assessed as cells with increase in NGF-induced neurite outgrowth at 0.25 uM after 5 days by phase contrast microscopy; assay type: functional, cell-based; conditions: PC-12; procedure, shortened: as §3
# [12] = target: Sigma non-opioid intracellular receptor 1 (Rattus norvegicus) (UniProt Q9R0C9); assay: Agonist activity at sigma1 receptor in rat PC12 cells assessed as increase of NGF-induced neurite elongation at 0.05 uM after 5 days by phase contrast microscopy; assay type: functional, cell-based; conditions: PC-12; procedure, shortened: as §4
# [13] = target: Sigma non-opioid intracellular receptor 1 (Rattus norvegicus) (UniProt Q9R0C9); assay: Agonist activity at sigma1 receptor in rat PC12 cells assessed as cells with increase in NGF-induced neurite outgrowth at 0.05 to 2.5 uM after 5 days by phase contrast microscopy; conditions: PC-12
# [14] = target: Sigma non-opioid intracellular receptor 1 (Rattus norvegicus) (UniProt Q9R0C9); assay: Agonist activity at sigma1 receptor in rat PC12 cells assessed as cells with increase in NGF-induced neurite outgrowth at 0.25 uM after 5 days by phase contrast microscopy in presence of 5 uM sigma1 receptor antagonist BD-1063; assay type: functional, cell-based; conditions: PC-12; procedure, shortened: as §3
# [15] = target: Sigma non-opioid intracellular receptor 1 (Rattus norvegicus) (UniProt Q9R0C9); assay: Agonist activity at sigma1 receptor in rat PC12 cells assessed as decrease in NGF-induced neurite elongation at 0.25 uM after 5 days by phase contrast microscopy in presence of 5 uM sigma1 receptor antagonist BD-1064 relative to compound alone; assay type: functional, cell-based; design: scale not given: the % may be the effect or the level left; conditions: PC-12, in the assay text read “BD-1063” for “BD-1064”; procedure, shortened: as §4
# PC-12 = assay: Cytotoxicity against rat PC12 cells; assay type: cell-based
# HaCaT [16] = assay: Cytotoxicity against human HaCaT cells at 1x10'-8 to 1x10'-5 M after 48 hrs by MTT assay; assay type: cell-based
# Procedure, shortened: (§5)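 HaCaT cells plated at 5000/well. After 24 h, exposed to 1 × 10^-8 to 1 × 10^-5 for 48 or 72 h at 37 °C, 5% CO2, in medium with 5% FBS or serum-free (N = 6 each). Viability was read as optical density in an MTT-based assay.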
# HaCaT [17] = assay: Cytotoxicity against human HaCaT cells at 1x10'-8 to 1x10'-5 M after 72 hrs by MTT assay; assay type: cell-based; procedure, shortened: as §5
# Sequence of Sigma non-opioid intracellular receptor 1 (Rattus norvegicus) (Q9R0C9 whole entry): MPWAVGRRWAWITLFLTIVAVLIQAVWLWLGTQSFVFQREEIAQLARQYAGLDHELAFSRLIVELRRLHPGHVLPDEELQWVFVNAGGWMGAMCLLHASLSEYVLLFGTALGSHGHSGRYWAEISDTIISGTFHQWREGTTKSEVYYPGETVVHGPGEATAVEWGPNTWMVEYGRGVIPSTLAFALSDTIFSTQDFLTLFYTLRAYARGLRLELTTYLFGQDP
# Sequence of Sigma non-opioid intracellular receptor 1 (Q60492 whole entry): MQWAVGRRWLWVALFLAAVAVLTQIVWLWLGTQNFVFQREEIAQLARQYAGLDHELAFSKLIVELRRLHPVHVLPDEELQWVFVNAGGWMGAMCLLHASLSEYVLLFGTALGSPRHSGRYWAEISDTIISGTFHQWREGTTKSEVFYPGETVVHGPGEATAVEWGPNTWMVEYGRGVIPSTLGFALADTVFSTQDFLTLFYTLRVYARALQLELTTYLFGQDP
# Sequence of Mu-type opioid receptor (P97266 whole entry): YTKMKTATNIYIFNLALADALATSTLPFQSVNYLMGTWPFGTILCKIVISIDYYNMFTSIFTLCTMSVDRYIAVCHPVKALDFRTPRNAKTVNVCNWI
# Sequence of Mu-type opioid receptor (Cavia porcellus) (P97266 whole entry): as above
# Sequence of Kappa-type opioid receptor (Cavia porcellus) (P41144 whole entry): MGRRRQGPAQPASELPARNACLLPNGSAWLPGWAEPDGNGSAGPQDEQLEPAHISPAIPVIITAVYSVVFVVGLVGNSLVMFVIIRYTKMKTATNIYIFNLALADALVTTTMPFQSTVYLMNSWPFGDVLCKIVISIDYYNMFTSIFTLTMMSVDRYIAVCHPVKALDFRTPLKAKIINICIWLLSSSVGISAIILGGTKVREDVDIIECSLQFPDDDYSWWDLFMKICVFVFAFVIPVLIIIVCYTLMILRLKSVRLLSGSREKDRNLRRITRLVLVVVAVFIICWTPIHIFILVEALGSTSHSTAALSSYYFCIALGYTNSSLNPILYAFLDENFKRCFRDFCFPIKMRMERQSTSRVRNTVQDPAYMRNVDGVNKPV
# Sequence of Kappa-type opioid receptor (P41144 whole entry): as above
Structure (SMILES),Ki [1],Ki [2],Activity [3],Activity [4],Activity (Sus scrofa),Ratio Ki (Cavia porcellus),other results
C/C(=C\CN(C)C)c1ccccc1,> 1000 nM,> 1000 nM,0%,0%,0%,–,–
COc1ccc(/C(C)=C/CN2CCC(Cc3ccccc3)CC2)cc1,4.14 nM,7.1 nM,–,–,0%,1.7,Ki (Mu-type opioid receptor): 149 nM; Ki [5]: 157 nM
COc1cccc(/C(C)=C/CN2CCCCC2)c1,91 nM,294 nM,21%,22%,0%,3.2,–
O=C(OCCN1CCOCC1)C1(c2ccccc2)CCCCC1,–,–,–,–,–,–,Activity [6]: inactive; Activity [7]: inactive; Activity [8]: inactive
C/C(=C\CN1CCC(Cc2ccccc2)CC1)c1ccc2ccccc2c1,23 nM,16 nM,38%,10%,17%,0.7,–
COc1ccc(/C(C)=C/CN(C)C)cc1,806 nM,> 1000 nM,10%,20%,0%,–,–
COc1cccc(/C(C)=C/CN(C)C)c1,> 1000 nM,> 1000 nM,17%,5%,60%,–,–
C/C(=C\CN1CCOCC1)c1ccc2ccccc2c1,9.6 nM,229 nM,44%,15%,31%,23.9,–
C/C(=C\CN1CCOCC1)c1ccccc1,> 1000 nM,> 1000 nM,12%,3%,19%,–,–
C/C(=C\CN1CCCCC1)c1ccc(-c2ccccc2)cc1,0.86 nM,111 nM,0%,6%,32%,129,Activity [6]: inactive; Activity [7]: inactive; Activity [9]: inactive; Activity [10]: inactive; Activity [11]: inactive; Activity [12]: inactive; Activity [13]: inactive
C/C(=C\CN(C)C)c1ccc2ccccc2c1,–,148 nM,–,–,–,7.5,–
C/C(=C\CN1CCOCC1)c1ccc(-c2ccccc2)cc1,11.6 nM,386 nM,52%,10%,69%,33.3,–
CC(CCN1CCCCC1)c1ccc(-c2ccccc2)cc1.Cl (racemic),0.7 nM,103 nM,0%,36%,25%,147,Activity [8]: 23.4%; Activity [9]: 131 µm; Activity [14]: 18.6%; Activity [15]: 31%; Activity (PC-12): Non-toxic; Activity (HaCaT [16]): Non-toxic; Activity (HaCaT [17]): Non-toxic
C/C(=C\CN(C)Cc1ccccc1)c1ccccc1,92 nM,61 nM,–,–,67%,0.7,Ki (Mu-type opioid receptor): 119 nM; Ki [5]: 438 nM
C/C(=C\CN1CCCCC1)c1ccc2ccccc2c1,0.97 nM,35.1 nM,23%,44%,16%,36.2,–
C/C(=C\CN(C)C)c1ccc(-c2ccccc2)cc1,–,106 nM,–,–,–,75.7,–
C/C(=C\CN1CCC(Cc2ccccc2)CC1)c1ccccc1,1.07 nM,5.49 nM,–,–,0%,5.1,Ki (Mu-type opioid receptor): 152 nM; Ki [5]: 189 nM
COc1cccc(/C(C)=C/CN(C)Cc2ccccc2)c1,10 nM,163 nM,49%,–,8%,16.3,Ki [5]: 301 nM

# The next lines start with results.
Ki [1],Ki [2],Activity [3],Activity [4],Activity (Sus scrofa),Ratio Ki (Cavia porcellus),Structure (SMILES),other results
> 1000 nM,> 1000 nM,46%,10%,20%,–,COc1cccc(/C(C)=C/CN2CCOCC2)c1,–
–,873 nM,–,–,–,111,C/C(=C\CN(C)Cc1ccccc1)c1ccc2ccccc2c1,–
–,75.7 nM,–,–,–,12,C/C(=C\CN(C)Cc1ccccc1)c1ccc(-c2ccccc2)cc1,–
7.7 nM,5.8 nM,36%,–,36%,0.8,COc1cccc(/C(C)=C/CN2CCC(Cc3ccccc3)CC2)c1,Ki [5]: 214 nM
> 1000 nM,> 1000 nM,0%,8%,10%,–,COc1ccc(/C(C)=C/CN2CCOCC2)cc1,–
14 nM,149 nM,36%,14%,0%,10.6,COc1ccc(/C(C)=C/CN2CCCCC2)cc1,–
7.02 nM,18 nM,0%,10%,17%,2.6,C/C(=C\CN1CCC(Cc2ccccc2)CC1)c1ccc(-c2ccccc2)cc1,–
5.25 nM,155 nM,–,–,27%,29.5,COc1ccc(/C(C)=C/CN(C)Cc2ccccc2)cc1,Ki (Mu-type opioid receptor): 92 nM; Ki [5]: 197 nM
459 nM,191 nM,19%,0%,0%,0.4,C/C(=C\CN1CCCCC1)c1ccccc1,–
